Experimental data from ChEMBL document CHEMBL3286180, “Efficacious inhaled PDE4 inhibitors with low emetic potential and long duration of action for the treatment of COPD” (J Med Chem, 2014).
Converted amounts (≈) assume the structure as drawn. The source made the active and inactive calls. The calls are words filed in the database; no cut-off is given here.

What was measured:
[1] = Aqueous solubility of the compound at pH 7.4; assay type: physicochemical; settings: aqueous medium
[2] = Half life in rat at 1 mg/kg, iv; assay type: ADME, organism-based; set-up: dose 1 mg/kg, route intravenous; settings: in vivo
Procedure, shortened: (§1)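 Rat pharmacokinetics were run at 1 mg/kg, given iv or by intratracheal instillation, with 2−3 animals per study.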

PBMC = experiment: Antiinflammatory activity in human PBMC assessed as inhibition of LPS-induced TNFalpha production after 20 hrs by fluorescence linked immunosorbant assay; assay type: functional, cell-based
Rattus norvegicus [3] = experiment: Apparent volume of distribution in rat at 1 mg/kg, iv; assay type: ADME, organism-based; set-up: dose 1 mg/kg, route intravenous; settings: in vivo; procedure, shortened: as §1
[4] = Volume of distribution at steady state in rat at 1 mg/kg, iv; assay type: ADME, organism-based; set-up: dose 1 mg/kg, route intravenous; settings: in vivo, read-out: Vdss
Cytochrome P450 1A2 = biological target: T1, Cytochrome P450 1A2 (Homo sapiens, UniProt P05177); experiment: Inhibition of CYP1A2 (unknown origin); assay type: ADME
T1 sequence (P05177 whole entry): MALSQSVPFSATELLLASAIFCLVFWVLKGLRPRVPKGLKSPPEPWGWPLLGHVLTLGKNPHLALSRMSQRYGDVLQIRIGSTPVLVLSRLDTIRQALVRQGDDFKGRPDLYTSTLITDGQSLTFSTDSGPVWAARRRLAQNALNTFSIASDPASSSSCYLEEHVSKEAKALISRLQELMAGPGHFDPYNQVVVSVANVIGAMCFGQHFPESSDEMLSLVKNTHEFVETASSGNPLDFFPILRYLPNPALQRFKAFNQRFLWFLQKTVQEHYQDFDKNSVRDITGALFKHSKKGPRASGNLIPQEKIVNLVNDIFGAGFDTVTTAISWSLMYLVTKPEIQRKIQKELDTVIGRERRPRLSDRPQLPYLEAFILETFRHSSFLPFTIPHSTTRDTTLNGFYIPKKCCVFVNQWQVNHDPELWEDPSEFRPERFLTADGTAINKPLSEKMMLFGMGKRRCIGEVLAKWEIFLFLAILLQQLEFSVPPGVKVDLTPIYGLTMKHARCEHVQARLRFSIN

Cytochrome P450 2C19 = Cytochrome P450 2C19 (Homo sapiens, UniProt P33261); experiment: Inhibition of CYP2C19 (unknown origin); assay type: ADME
Cytochrome P450 2D6 = Cytochrome P450 2D6 (Homo sapiens, UniProt P10635); experiment: Inhibition of CYP2D6 (unknown origin); assay type: ADME
[5] = Lipophilicity, log D of the compound; assay type: physicochemical; settings: octanol/water
Cytochrome P450 3A4 = Cytochrome P450 3A4 (Homo sapiens, UniProt P08684); experiment: Inhibition of CYP3A4 (unknown origin); assay type: ADME
[6] = Clearance in rat at 1 mg/kg, iv; assay type: ADME, organism-based; set-up: dose 1 mg/kg, route intravenous; settings: in vivo; procedure, shortened: as §1
[7] = Fraction unbound in human plasma; assay type: ADME, cell-free
Cytochrome P450 2C9 = Cytochrome P450 2C9 (Homo sapiens, UniProt P11712); experiment: Inhibition of CYP2C9 (unknown origin); assay type: ADME
Rattus norvegicus [8] = experiment: Antiinflammatory activity in Sprague-Dawley rat assessed as inhibition of LPS-induced bronchoalveolar lavage neutrophils at 0.03 mg/ml, inhalation administered as nebulized suspension; assay type: functional, organism-based
Procedure, shortened: (§2)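 Rats were given the compound as an aqueous nebulized aerosol by nose-only inhalation 30 min before LPS challenge. Dose is expressed as mg/mL nebulizer concentration. Lung neutrophilia was the readout, and terminal lung concentration (nM) was measured. Groups held 8−10 animals per treatment.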

Rattus norvegicus [9] = experiment: Antiinflammatory activity in Sprague-Dawley rat assessed as inhibition of LPS-induced bronchoalveolar lavage neutrophils at 0.01 mg/ml, inhalation administered as nebulized suspension; assay type: functional; procedure, shortened: as §2
[10] = biological target: 3',5'-cyclic-AMP phosphodiesterase 4B (Homo sapiens, UniProt Q07343); experiment: Inhibition of human recombinant PDE4B using [3H]cAMP by packard topcount scintillation counting analysis
Rattus norvegicus [11] = experiment: Antiinflammatory activity in Sprague-Dawley rat assessed as inhibition of LPS-induced bronchoalveolar lavage neutrophils measured as LPS duration at 0.1 mg/ml, inhalation administered as nebulized suspension; assay type: functional, organism-based
Procedure, shortened: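 Duration protocol: rats received a nose-only inhalation of nebulized aqueous compound solution 12 h before LPS challenge. Dose is expressed as mg/mL nebulizer concentration. Readout was LPS-induced pulmonary neutrophilia, with terminal lung concentration (nM) measured. Groups held 8−10 animals per treatment.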

Rattus norvegicus [12] = experiment: Antiinflammatory activity in Sprague-Dawley rat assessed as inhibition of LPS-induced bronchoalveolar lavage neutrophils at 1 mg/ml, inhalation administered as nebulized suspension; assay type: functional, organism-based; procedure, shortened: as §2

Cytochrome P450 2D6, sequence (P10635 whole entry): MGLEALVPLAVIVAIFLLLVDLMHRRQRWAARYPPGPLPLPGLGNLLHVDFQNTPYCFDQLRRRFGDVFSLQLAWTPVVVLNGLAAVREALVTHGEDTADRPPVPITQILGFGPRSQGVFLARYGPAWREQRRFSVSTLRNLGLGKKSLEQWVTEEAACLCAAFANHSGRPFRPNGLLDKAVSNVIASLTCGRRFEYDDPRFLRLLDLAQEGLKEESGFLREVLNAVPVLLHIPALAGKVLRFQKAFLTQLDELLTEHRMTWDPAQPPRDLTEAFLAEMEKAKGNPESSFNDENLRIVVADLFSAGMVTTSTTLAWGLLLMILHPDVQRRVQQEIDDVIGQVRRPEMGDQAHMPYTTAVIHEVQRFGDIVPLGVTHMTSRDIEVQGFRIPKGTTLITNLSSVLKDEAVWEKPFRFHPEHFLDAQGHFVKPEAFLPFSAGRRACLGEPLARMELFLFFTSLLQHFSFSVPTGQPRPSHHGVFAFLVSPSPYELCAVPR
Cytochrome P450 2C19, sequence (P33261 whole entry): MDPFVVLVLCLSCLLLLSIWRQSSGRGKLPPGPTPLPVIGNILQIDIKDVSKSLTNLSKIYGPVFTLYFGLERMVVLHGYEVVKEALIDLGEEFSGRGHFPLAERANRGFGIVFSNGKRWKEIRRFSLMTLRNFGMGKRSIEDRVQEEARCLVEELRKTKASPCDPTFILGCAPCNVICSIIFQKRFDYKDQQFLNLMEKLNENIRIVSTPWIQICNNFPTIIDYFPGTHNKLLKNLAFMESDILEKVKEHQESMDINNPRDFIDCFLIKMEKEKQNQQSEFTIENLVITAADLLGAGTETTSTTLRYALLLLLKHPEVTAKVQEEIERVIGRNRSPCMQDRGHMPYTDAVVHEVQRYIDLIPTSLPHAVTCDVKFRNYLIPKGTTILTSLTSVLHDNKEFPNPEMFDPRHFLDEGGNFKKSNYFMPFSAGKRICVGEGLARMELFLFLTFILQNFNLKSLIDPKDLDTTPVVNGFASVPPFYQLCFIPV
3',5'-cyclic-AMP phosphodiesterase 4B, sequence (Q07343 whole entry): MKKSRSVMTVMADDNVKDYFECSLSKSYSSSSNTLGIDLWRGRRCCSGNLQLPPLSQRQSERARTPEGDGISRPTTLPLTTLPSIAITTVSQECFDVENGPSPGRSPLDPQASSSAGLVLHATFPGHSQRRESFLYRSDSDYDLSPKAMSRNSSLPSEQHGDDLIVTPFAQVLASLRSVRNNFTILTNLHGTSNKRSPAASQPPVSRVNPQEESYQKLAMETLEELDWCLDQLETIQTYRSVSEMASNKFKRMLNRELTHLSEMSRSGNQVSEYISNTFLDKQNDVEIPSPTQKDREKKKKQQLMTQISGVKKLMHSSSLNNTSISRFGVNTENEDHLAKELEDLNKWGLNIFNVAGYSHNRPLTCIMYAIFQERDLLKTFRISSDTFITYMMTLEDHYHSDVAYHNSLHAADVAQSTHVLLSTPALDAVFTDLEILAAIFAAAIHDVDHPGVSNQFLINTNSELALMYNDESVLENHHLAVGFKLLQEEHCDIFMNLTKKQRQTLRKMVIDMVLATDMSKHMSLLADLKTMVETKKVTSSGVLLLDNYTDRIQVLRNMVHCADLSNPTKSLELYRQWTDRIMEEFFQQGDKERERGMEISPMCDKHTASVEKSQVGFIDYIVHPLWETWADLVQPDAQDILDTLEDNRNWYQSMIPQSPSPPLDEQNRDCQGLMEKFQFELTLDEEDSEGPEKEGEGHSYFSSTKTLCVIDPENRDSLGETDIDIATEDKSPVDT
Cytochrome P450 2C9, sequence (P11712 whole entry): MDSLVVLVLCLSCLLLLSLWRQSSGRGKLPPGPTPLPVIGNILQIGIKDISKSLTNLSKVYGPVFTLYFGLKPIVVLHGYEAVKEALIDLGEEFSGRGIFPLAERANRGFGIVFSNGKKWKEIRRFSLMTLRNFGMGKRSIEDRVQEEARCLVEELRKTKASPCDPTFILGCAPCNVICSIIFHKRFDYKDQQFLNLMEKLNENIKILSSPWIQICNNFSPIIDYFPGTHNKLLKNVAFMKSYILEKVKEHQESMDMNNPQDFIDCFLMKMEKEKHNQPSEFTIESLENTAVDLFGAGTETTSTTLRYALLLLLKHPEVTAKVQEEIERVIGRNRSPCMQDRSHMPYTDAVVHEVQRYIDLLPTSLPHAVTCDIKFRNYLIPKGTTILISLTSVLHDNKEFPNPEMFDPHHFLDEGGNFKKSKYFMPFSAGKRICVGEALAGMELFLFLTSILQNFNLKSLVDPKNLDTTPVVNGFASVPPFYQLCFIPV
Cytochrome P450 3A4, sequence (P08684 whole entry): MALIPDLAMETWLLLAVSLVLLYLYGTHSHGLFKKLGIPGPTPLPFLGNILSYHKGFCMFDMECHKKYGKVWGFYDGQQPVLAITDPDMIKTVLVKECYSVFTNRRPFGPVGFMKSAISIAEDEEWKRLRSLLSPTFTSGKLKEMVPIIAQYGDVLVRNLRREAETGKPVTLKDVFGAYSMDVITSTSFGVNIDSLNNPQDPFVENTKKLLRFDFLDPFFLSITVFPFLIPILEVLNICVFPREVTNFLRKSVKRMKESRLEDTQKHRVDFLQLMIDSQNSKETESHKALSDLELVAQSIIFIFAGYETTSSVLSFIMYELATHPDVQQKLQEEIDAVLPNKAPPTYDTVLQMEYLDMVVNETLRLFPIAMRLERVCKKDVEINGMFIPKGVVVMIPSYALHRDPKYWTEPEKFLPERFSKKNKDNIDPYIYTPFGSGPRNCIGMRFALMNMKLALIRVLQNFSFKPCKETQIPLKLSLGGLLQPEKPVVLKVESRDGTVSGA

SMILES	solubility [1]	half-life [2]	IC50 (PBMC)	Vz/F (Rattus norvegicus [3])	Vd [4]	logD [5]	IC50 (Cytochrome P450 3A4)	clearance [6]	fraction unbound [7]	IC50 (Cytochrome P450 2C9)	IC50 [10]	further results
Cc1cccc2nc(C(=O)N[C@H]3CC[C@@H](NC(=O)c4cc(F)cnc4Oc4cccc(-c5ccc(CN6C[C@@H](C)N[C@@H](C)C6)cc5)c4)CC3)cn12	460 µM (≈ 317 µg/mL)	5.3 h	0.126 nM	28 L/kg	14 L/kg	2.7	> 1000 nM	61 mL/min/kg	0.012	> 1000 nM		IC50 (Cytochrome P450 1A2): > 1000 nM; IC50 (Cytochrome P450 2C19): > 1000 nM; IC50 (Cytochrome P450 2D6): > 1000 nM
Cc1csc(C(=O)N[C@H]2CC[C@@H](NC(=O)c3cc(F)cnc3Oc3cccc(-c4ccc(CN5C[C@@H](C)N[C@@H](C)C5)cc4CN4CCOCC4)c3)CC2)n1												inhibition (Rattus norvegicus [8]): Active; inhibition (Rattus norvegicus [9]): Active
Cc1cc(C)n2ncc(C(=O)N[C@H]3CC[C@@H](NC(=O)c4cc(F)cnc4Oc4cccc(-c5ccc(O)cc5CN5CCOCC5)c4)CC3)c2n1											0.0501 nM	
CN(C)Cc1cc(O)ccc1-c1cccc(Oc2ncc(F)cc2C(=O)N[C@H]2CC[C@@H](NC(=O)c3cccc4ocnc34)CC2)c1											0.316 nM	
Cc1nc(C(=O)N[C@H]2CC[C@@H](NC(=O)c3cc(F)cnc3Oc3cccc(-c4ccc(CN5C[C@@H](C)N[C@@H](C)C5)cc4)c3)CC2)cs1												pIC50 [10]: 10.2
C[C@@H]1CN(Cc2ccc(-c3cccc(Oc4ncc(F)cc4C(=O)N[C@H]4CC[C@@H](NC(=O)c5cc6ccccn6n5)CC4)c3)cc2)C[C@H](C)N1	580 µM (≈ 392 µg/mL)	5.8 h	0.0794 nM	30 L/kg	13 L/kg	2.7	398 nM	58 mL/min/kg	0.045	> 1000 nM		inhibition (Rattus norvegicus [8]): Active
Cc1cc(C(=O)N[C@H]2CC[C@@H](NC(=O)c3cc(F)cnc3Oc3cccc(-c4ccc(CCN5CCC(N6CCCC6)CC5)cc4)c3)CC2)nn1C	120 µM (≈ 84.9 µg/mL)	9 h	0.0316 nM	59 L/kg	44 L/kg	2.4	> 1000 nM	74 mL/min/kg	0.042	> 1000 nM	0.0398 nM	IC50 (Cytochrome P450 1A2): > 1000 nM; IC50 (Cytochrome P450 2C19): > 1000 nM; IC50 (Cytochrome P450 2D6): > 1000 nM; inhibition (Rattus norvegicus [11]): Active
Cc1cc(C(=O)N[C@H]2CC[C@@H](NC(=O)c3cc(F)cnc3Oc3cccc(-c4ccc(O)c(CN5C[C@@H](C)N[C@@H](C)C5)c4)c3)CC2)nn1C	970 µM (≈ 650 µg/mL)		0.0316 nM			2.3			0.16			
C[C@@H]1CN(Cc2ccc(-c3cccc(Oc4ncc(F)cc4C(=O)N[C@H]4CC[C@@H](NC(=O)c5ncccc5O)CC4)c3)cc2)C[C@H](C)N1											0.126 nM	
Cc1cc(C(=O)N[C@H]2CC[C@@H](NC(=O)c3cc(F)cnc3Oc3cccc(-c4cc(O)cc(CN5C[C@@H](C)N[C@@H](C)C5)c4)c3)CC2)nn1C	> 1500 µM		0.398 nM			2.2			0.35			
Cc1cccc2nc(C(=O)N[C@H]3CC[C@@H](NC(=O)c4cc(F)cnc4Oc4cccc(-c5ccc(CN6CCC(N7CCCC7)CC6)cc5)c4)CC3)cn12	> 1400 µM	12 h	0.251 nM	80 L/kg	60 L/kg	3.2	> 1000 nM	79 mL/min/kg	0.02	> 1000 nM	0.0398 nM	inhibition (Rattus norvegicus [12]): Active; IC50 (Cytochrome P450 1A2): > 1000 nM; IC50 (Cytochrome P450 2C19): > 1000 nM; IC50 (Cytochrome P450 2D6): > 1000 nM
